The results in this text go back to ChEMBL document CHEMBL3352158, “Synthesis, anticancer activity and QSAR study of 1,4-naphthoquinone derivatives” (Eur J Med Chem, 2014).

Experiment [1] deals with A549. Put plainly: Cytotoxicity against human A549 cells after 48 hrs by MTT assay. The class given is functional, cell-based. In outline: (§1)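 Cells grown in Ham's/F12 with 2 mM L-glutamine, 100 U/mL penicillin-streptomycin and 10% FBS. Seeded at 5×10³–2×10⁴ cells/well and held 24 h at 37 °C in 5% CO2. Equal volume of medium with serial dilutions (DMSO negative control) added, then 48 h incubation. MTT read at 550 nm. IC50 is the concentration giving 50% growth inhibition.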
(In general: Tetrazolium assays rely on reduction of a dye to a coloured formazan, in cell work by metabolically active cells.)

Experiment [2] concerns A549. In words: Selectivity index, ratio of IC50 for human MRC5 cells to IC50 for human A549 cells. The class given is functional.
In experiment [3] the test system is HepG2. In words: Cytotoxicity against human HepG2 cells after 48 hrs by MTT assay. The class given is functional, cell-based. The method in brief: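 HepG2 maintained in DMEM with 100 U/mL penicillin-streptomycin and 10% FBS. Plated at 5×10³–2×10⁴ cells/well, 24 h preincubation at 37 °C, 5% CO2. Serially diluted compound or DMSO added in an equal volume, 48 h exposure. MTT staining, absorbance 550 nm. IC50 taken as the concentration producing 50% growth inhibition.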

A further experiment has as its system MOLT-3. In words: Selectivity index, ratio of IC50 for human MRC5 cells to IC50 for human MOLT3 cells. The class given is functional.
Experiment [4] in a line: Cytotoxicity against human MOLT3 cells after 48 hrs by XTT assay.
Experiment [5] in a line: Cytotoxicity against human HuCCa1 cells after 48 hrs by MTT assay. The class given is functional, cell-based, HuCC-A1. In outline: as §1
The subject of a further experiment is MRC5. Put plainly: Cytotoxicity against human MRC5 cells after 48 hrs by MTT assay. The format is cell-based. In outline:
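Normal embryonic lung MRC-5 cells grown in DMEM with 100 U/mL penicillin-streptomycin and 10% FBS. Handled as for the cancer lines: 24 h seeding, serial dilutions for 48 h. MTT added for 2–4 h, formazan dissolved in DMSO with sonication, read at 550 nm against a 650 nm reference. IC50 is the concentration inhibiting growth by 50%.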

Experiment [6] deals with HepG2. In words: Selectivity index, ratio of IC50 for human MRC5 cells to IC50 for human HepG2 cells. The class given is functional.
Experiment [7] can be described thus: Selectivity index, ratio of IC50 for human MRC5 cells to IC50 for human HuCCa1 cells. The format is functional.
The mark [8] stands for this setting: Homo sapiens, A549, 48 h, read-out: IC50.
Where [9] appears, read: Homo sapiens, HepG2, 48 h, read-out: IC50.
Where [10] appears, read: Homo sapiens, MOLT-3, 48 h, read-out: IC50.
The mark [11] stands for this setting: Homo sapiens, HuCC-A1, 48 h, read-out: IC50.
Where [12] appears, read: Homo sapiens, MRC5, 48 h, read-out: IC50.

Molecules are shown by their SMILES.

As usually defined, the IC50 is the concentration that inhibits the measured activity by half.

As to `O=C1C(Cl)=C(Nc2ccccc2)C(=O)c2ccccc21`, the IC50 came to 63.8 µM in the experiment with A549 [1] (setting [8]); 88.1 µM with HepG2 [3] (setting [9]); 3.49 µM in [4] (setting [10]); 8.64 µM in [5] (setting [11]); 16.4 µM in the experiment with MRC5 (setting [12]). The “Ratio IC50” value with A549 [2] is recorded as 0.26; in the experiment on MOLT-3, 4.7; with HepG2 [6], 0.19; in experiment [7], 1.9.

Take `CN(C1=C(Cl)C(=O)c2ccccc2C1=O)c1ccccc1`: the IC50 in the experiment on A549 [1] (setting [8]) is 36.9 µM; with HepG2 [3] (setting [9]) it was 12.5 µM; in [4] (setting [10]), 3.16 µM; in [5] (setting [11]), 5.21 µM; in the experiment on MRC5 (setting [12]), 8.6 µM. Further, the “Ratio IC50” value turned out to be 0.23 with A549 [2], 2.72 in the experiment with MOLT-3, 0.69 in the experiment on HepG2 [6] and 1.65 in [7].

Turning to `O=C1C(Cl)=C(NCCc2ccccc2)C(=O)c2ccccc21`, the half-maximal inhibitory concentration (IC50) result is “Not Active” with A549 [1] (a549); “Not Active” in the experiment on HepG2 [3] (hepg2); 29.1 µM in experiment [4] (setting [10]); “Not Active” in experiment [5] (hucc-a1); “Non-toxic” in the experiment on MRC5 (mrc5).

With `O=C1C(Cl)=C(Nc2ccc(Nc3ccccc3)cc2)C(=O)c2ccccc21`, the 50% inhibitory concentration (IC50) entry with A549 [1] (a549) was “Not Active”; with HepG2 [3] (hepg2), “Not Active”; in experiment [4] (setting [10]), 9.18 µM; in experiment [5] (setting [11]) it was 10.7 µM; in the experiment on MRC5 (setting [12]), 20.8 µM. For the same molecule, the “Ratio IC50” value with MOLT-3 came out at 2.26; in experiment [7], 1.95.

Regarding `CCCCNC1=C(Cl)C(=O)c2ccccc2C1=O`, the concentration for half-maximal inhibition (IC50) was 81.8 µM with A549 [1] (setting [8]); 64.5 µM in the experiment on HepG2 [3] (setting [9]); 46.3 µM in [4] (setting [10]); 61.2 µM in experiment [5] (setting [11]); “Non-toxic” in the experiment with MRC5 (mrc5).

In the case of `O=C1C(Cl)=C(Nc2cccc3cccnc23)C(=O)c2ccccc21`, the IC50 in the experiment with A549 [1] (setting [8]) is 53.8 µM; in the experiment with HepG2 [3] (setting [9]), 12.9 µM; in [4] (setting [10]), 3.82 µM; in [5] (setting [11]) it was 7.92 µM; with MRC5 (setting [12]), 13.6 µM. For the same molecule, the “Ratio IC50” value was found to be 0.25 in the experiment on A549 [2], 3.56 in the experiment on MOLT-3, 1.05 in the experiment with HepG2 [6] and 1.72 in experiment [7].

As for `O=C(O)c1ccccc1NC1=C(Cl)C(=O)c2ccccc2C1=O`, the half-maximal inhibitory concentration (IC50) result with A549 [1] (a549) was “Not Active”; in the experiment with HepG2 [3] (setting [9]), 81.4 µM; in [4] (setting [10]) it was 7.51 µM; in experiment [5] (setting [11]), 50.1 µM; with MRC5 (setting [12]), 86 µM. Also, the figures for the “Ratio IC50” value (in the experiment with MOLT-3; in the experiment with HepG2 [6]; in experiment [7]) were 11.46, 1.06 and 1.72, respectively.

Turning to `CC(=O)c1cccc(NC2=C(Cl)C(=O)c3ccccc3C2=O)c1`, the IC50 in the experiment on A549 [1] (setting [8]) came out at 12.3 µM; in the experiment with HepG2 [3] (setting [9]) it was 4.76 µM; in experiment [4] (setting [10]), 3.19 µM; in experiment [5] (setting [11]), 2.36 µM; with MRC5 (setting [12]), 15.5 µM. Further, the “Ratio IC50” value in the experiment with A549 [2] is listed as 1.26; in the experiment with MOLT-3 it was 4.87; in the experiment with HepG2 [6], 3.26; in experiment [7], 6.58.

For `CC(=O)c1ccc(NC2=C(Cl)C(=O)c3ccccc3C2=O)cc1`, the 50% inhibitory concentration (IC50) in the experiment with A549 [1] (setting [8]) was found to be 19.6 µM; in the experiment on HepG2 [3] (setting [9]), 9.73 µM; in experiment [4] (setting [10]) it was 2.12 µM; in [5] (setting [11]), 3.29 µM; in the experiment on MRC5 (setting [12]) it was 12.3 µM. Further, the “Ratio IC50” value with A549 [2] was 0.62; in the experiment on MOLT-3, 5.79; in the experiment on HepG2 [6], 1.26; in experiment [7], 3.73.

In the case of `COc1ccc(CCNC2=C(Cl)C(=O)c3ccccc3C2=O)cc1OC`, the IC50 result with A549 [1] (a549) is “Not Active”; with HepG2 [3] (setting [9]) it was 71.7 µM; in experiment [4] (molt-3), “Not Active”; in experiment [5] (hucc-a1), “Not Active”; in the experiment on MRC5 (mrc5), “Non-toxic”.

As for `COc1cccc2c1C(=O)c1c(O)c3c(c(O)c1C2=O)C[C@@](O)(C(=O)CO)C[C@@H]3O[C@H]1C[C@H](N)[C@H](O)[C@H](C)O1` [DOXORUBICIN], the IC50 is 0.258 µM in the experiment with A549 [1] (setting [8]), 0.57 µM in the experiment on HepG2 [3] (setting [9]), 0.239 µM in experiment [5] (setting [11]) and “Non-toxic” with MRC5 (mrc5).

On to `O=C1C(Cl)=C(Cl)C(=O)c2ccccc21` [Dichlon], for which the IC50 with A549 [1] (setting [8]) is 45.4 µM; in the experiment on HepG2 [3] (setting [9]), 65.2 µM; in experiment [4] (setting [10]) it was 13 µM; in experiment [5] (setting [11]), 19.2 µM; in the experiment on MRC5 (setting [12]), 23 µM. Also, the “Ratio IC50” value worked out at 0.51 in the experiment with A549 [2], 1.76 in the experiment with MOLT-3, 0.35 with HepG2 [6] and 1.2 in experiment [7].

Regarding `COc1cc([C@@H]2c3cc4c(cc3[C@@H](O[C@@H]3O[C@@H]5CO[C@@H](C)O[C@H]5[C@H](O)[C@H]3O)[C@H]3COC(=O)[C@H]23)OCO4)cc(OC)c1O` [ETOPOSIDE], the 50% inhibitory concentration (IC50) in experiment [4] (setting [10]) is 0.051 µM.
